This note sets out measurements from ChEMBL document CHEMBL4028851, “Discovery of Potent Small-Molecule Inhibitors of Ubiquitin-Conjugating Enzyme UbcH5c from α-Santonin Derivatives” (J Med Chem, 2017).

Activity calls are given as the source filed them. No cut-off for these calls is given here.

Series [1] has as its system Rattus norvegicus. Put plainly: Antiarthritic activity in Wistar rat Freund's adjuvant-induced arthritis model assessed as reduction in hind paw swelling at 5 to 20 mg/kg, po qd administered on day 10 to 20 postimmunization measured every 2 to 3 days during compound dosing. In kind it is functional, organism-based. Put shortly: (§1)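 Adjuvant arthritis was induced by intradermal CFA (0.1 mL) into the base of the left hind paw (day 0), with a boost 10 days later. Rats were dosed orally once daily at 5 or 20 mg/kg from day 10 to day 20, with 10 rats per group. Vehicle controls received 0.3% sodium carboxymethylcellulose. Two blinded observers scored the animals every 2 or 3 days. Data are mean ± S.E.M.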

Series [2] deals with Ubiquitin-conjugating enzyme E2 L3 (Homo sapiens) (UniProt P68036). The series is described as follows: Inhibition of UbcH7 (unknown origin) at 2.5 to 10 uM preincubated for 15 mins followed by E1, Ub and ATP addition measured after 40 mins by Western blot analysis.
Ubiquitin-conjugating enzyme E2 L3 (Homo sapiens), sequence (P68036 whole entry): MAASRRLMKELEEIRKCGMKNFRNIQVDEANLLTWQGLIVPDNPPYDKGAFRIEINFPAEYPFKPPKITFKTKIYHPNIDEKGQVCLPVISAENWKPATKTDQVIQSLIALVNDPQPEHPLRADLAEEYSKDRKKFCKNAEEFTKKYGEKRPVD
Series [3] addresses T1, Ubiquitin-conjugating enzyme E2 K (Homo sapiens) (UniProt P61086).
T1 sequence (whole entry): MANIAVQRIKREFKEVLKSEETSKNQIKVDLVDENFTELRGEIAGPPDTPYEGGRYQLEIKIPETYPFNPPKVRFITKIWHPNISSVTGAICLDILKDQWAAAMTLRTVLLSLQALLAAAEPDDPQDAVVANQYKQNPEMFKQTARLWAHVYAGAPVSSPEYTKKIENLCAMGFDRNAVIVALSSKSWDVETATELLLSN
The series is described as follows: Inhibition of E2-25K (unknown origin) at 2.5 to 10 uM preincubated for 15 mins followed by E1, Ub and ATP addition measured after 40 mins by Western blot analysis.

Series [4] relates to Rattus norvegicus. Put plainly: Antiarthritic activity in Wistar rat Freund's adjuvant-induced arthritis model assessed as reduction in arthritis index score at 5 to 20 mg/kg, po qd administered on day 10 to 20 postimmunization measured every 2 to 3 days during compound dosing. It counts as functional, organism-based. The gist of the method: as §1
A short description of series [5]: Binding affinity to IYHPNINSNGSICLDILR assessed as covalent adduct formation with Cys85 residues after 1 hr by LC/MS/MS analysis.
Series [6] in a line: Volume of distribution at steady state in Sprague-Dawley rat at 1 mg/kg, iv by LC-MS/MS analysis. Particulars: in vivo, read-out: Vdss. It counts as ADME, organism-based. Put shortly: (§2)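 Male Sprague-Dawley rats (about 200‒220 g; n = 6) were fasted overnight and given a single 1 mg/kg iv dose in DMSO:castor oil:saline (3:3:94). Blood was sampled from the orbital artery into heparin tubes. Plasma was analysed by LC/MS/MS (ESI, MRM), and parameters came from noncompartmental analysis. Values are mean ± SD.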

The nature of series [7]: Half life in rat whole blood at 5 uM. In kind it is ADME. The gist of the method:
(§3)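 Compound (5 µM final, from a 25 mM DMSO stock) was incubated at 37 °C in rat plasma (0–90 min) or rat whole blood (0, 5, 10, 30, 60, 90 min). Reactions were quenched with ice-cold acetonitrile, centrifuged, and the supernatants analysed.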

Series [8] can be described thus: AUC (0 to infinity) in Sprague-Dawley rat at 5 mg/kg, po via gavage by LC-MS/MS analysis. In kind it is ADME, organism-based. Also on record: dose 5 mg/kg, time infinity, route oral. The note with it: in vivo. Put shortly: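 Male Sprague-Dawley rats (about 200‒220 g), n = 6, fasted overnight; single oral gavage at 5 mg/kg as a suspension in 0.5% methylcellulose. Blood was drawn from the orbital artery into heparin tubes at 0.083–24 h. Plasma was analysed by LC/MS/MS (ESI, MRM). AUC(0-∞) came from noncompartmental analysis, reported as mean ± SD of six rats.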

A short description of series [9]: Half life in rat liver microsomes at 5 uM in preincubated for 3 mins followed by NADPH addition measured up to 90 mins. In kind it is ADME, microsome. The gist of the method: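 Rat liver microsomes (0.5 mg/mL) were used in 100 mM potassium phosphate, pH 7.4, with compound at 5 µM final. After 3 min preincubation at 37 °C, an NADPH-generating system was added (4 mM MgCl2, 1 mM NADP+, 10 mM glucose 6-phosphate, 1 unit/mL G6PDH). Incubation continued for 0–90 min and was stopped with ice-cold acetonitrile.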
On the technique in general: Liver microsomes are a subcellular fraction often used to study metabolism.

Series [10] concerns the target Ubiquitin-conjugating enzyme E2 D3 (Mus musculus) (UniProt P61079). Put plainly: Inhibition of UbcH5c in mouse b.End3 cells assessed as decrease in TNF-alpha-mediated IkB-alpha degradation at 10 uM preincubated for 2 hrs followed by TNF-alpha stimulation for 15 mins by Western blot analysis.
Series [11] has the same target. The series is described as follows: Inhibition of UbcH5c in mouse b.End3 cells assessed as decrease in TNF-alpha-mediated IkB-alpha phosphorylation at 10 uM preincubated for 2 hrs followed by TNF-alpha stimulation for 20 mins by Western blot analysis. It counts as cell-based. Put shortly:
(§4)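 bEnd.3 cells (DMEM, 10% FBS) were pretreated with compound at 2.5, 5 or 10 µM for 2 h, then stimulated with 20 ng/mL TNF-α (15 min in the methods, 20 min in the legend). Lysates were run on 10% SDS-PAGE and immunoblotted for phospho-IκBα, IκBα, phospho-p65 and p65, with GAPDH as loading control.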
(A western blot detects proteins with antibodies after separation by electrophoresis.)

Series [12] shares this target. The series is described as follows: Inhibition of UbcH5c in mouse b.End3 cells assessed as decrease in TNF-alpha-mediated IkB-alpha degradation preincubated for 2 hrs followed by TNF-alpha stimulation for 20 mins by Western blot analysis. It counts as cell-based. The gist of the method: as §4
Series [13] is described as follows: AUC (0 to infinity) in Sprague-Dawley rat at 1 mg/kg, iv by LC-MS/MS analysis. It counts as ADME, organism-based. Details: dose 1 mg/kg, time infinity, route intravenous. The note with it: in vivo.
The target in series [14] is T2, Ubiquitin-conjugating enzyme E2 H (Homo sapiens) (UniProt P62256).
T2 sequence (whole entry): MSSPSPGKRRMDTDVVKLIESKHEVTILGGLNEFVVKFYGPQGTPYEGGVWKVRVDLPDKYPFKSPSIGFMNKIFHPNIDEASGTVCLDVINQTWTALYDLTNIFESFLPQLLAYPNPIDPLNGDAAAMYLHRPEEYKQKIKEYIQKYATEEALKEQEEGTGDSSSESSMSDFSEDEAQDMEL
The series is described as follows: Inhibition of UbcH2 (unknown origin) at 2.5 to 10 uM preincubated for 15 mins followed by E1, Ub and ATP addition measured after 40 mins by Western blot analysis.

A short description of series [15]: Clearance in Sprague-Dawley rat at 1 mg/kg, iv by LC-MS/MS analysis. It counts as ADME, organism-based. Particulars: in vivo. Put shortly: as §2
Series [16] has as its target Ubiquitin-conjugating enzyme E2 D3 (Mus musculus) (UniProt P61079). The series is described as follows: Inhibition of UbcH5c in mouse b.End3 cells assessed as decrease in TNF-alpha-mediated IkB-alpha phosphorylation preincubated for 2 hrs followed by TNF-alpha stimulation for 20 mins by Western blot analysis. In kind it is cell-based. Put shortly: as §4
Series [17] is described as follows: Half life in rat plasma at 5 uM. In kind it is ADME, cell-free. The gist of the method: as §3
The target in series [18] is Ubiquitin-conjugating enzyme E2 D1 (Homo sapiens) (UniProt P51668). The series is described as follows: Inhibition of UbcH5a (unknown origin) at 2.5 to 10 uM preincubated for 15 mins followed by E1, Ub and ATP addition measured after 40 mins by Western blot analysis.
Ubiquitin-conjugating enzyme E2 D1 (Homo sapiens), sequence (P51668 whole entry): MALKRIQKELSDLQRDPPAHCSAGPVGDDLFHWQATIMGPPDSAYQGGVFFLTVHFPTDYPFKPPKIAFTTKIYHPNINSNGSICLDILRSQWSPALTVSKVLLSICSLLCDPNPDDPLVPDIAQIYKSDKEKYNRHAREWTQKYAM
In series [19] the target is Ubiquitin-conjugating enzyme E2 D2 (Homo sapiens) (UniProt P62837). The series is described as follows: Inhibition of UbcH5b (unknown origin) at 2.5 to 10 uM preincubated for 15 mins followed by E1, Ub and ATP addition measured after 40 mins by Western blot analysis.
Ubiquitin-conjugating enzyme E2 D2 (Homo sapiens), sequence (P62837 whole entry, looked up): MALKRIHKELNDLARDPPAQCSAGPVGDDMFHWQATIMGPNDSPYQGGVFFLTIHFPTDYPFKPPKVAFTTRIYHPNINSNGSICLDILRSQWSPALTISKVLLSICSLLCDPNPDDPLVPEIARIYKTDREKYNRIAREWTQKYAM

Ubiquitin-conjugating enzyme E2 D3 (Mus musculus), sequence (P61079 whole entry, looked up): as the sequence (P62837 whole entry, looked up) above, with H7N, N11S, E132D, A138S counted along it

What is called half-life is the time in which the quantity being followed falls by half. Low values mean fast loss, high ones slow loss. As usually defined, the AUC(0-inf) is total exposure, with the tail of the curve extrapolated. The clearance is a measure of how efficiently the substance is removed, as volume per time. In the case of `C=C1C(=O)O[C@H]2c3c(C)c(OCc4ccccc4Br)cc(C)c3CC[C@@H]12`, the outcome (in the series on Rattus norvegicus [1]; in the series with Rattus norvegicus [4]; in [5]) was Active. Besides, the inhibition result in series [2], in series [10], in [11], in [18] and in series [19] was “Active” in each case. Also, the inhibition entry in [3] and in series [14] was “inactive” in each case. Also, the Vd in series [6] turned out to be 6.26 L/kg. Further, the results for the half-life at 5 µM in [7], in [9] and in [17] were 0.663 h, 2.11 h and 1.43 h, respectively. Also, the AUC(0-inf) in series [8] was 314 ng·h/mL; in series [13] it was 408 ng·h/mL. Besides, the inhibition entry in series [12] and in series [16] was “Dose-dependent effect” each time. This molecule had a clearance in series [15] of 41.3 mL/min/kg.
